Experimental data: ChEMBL document CHEMBL1143246, “Design and synthesis of bicyclic pyrimidinones as potent and orally bioavailable HIV-1 integrase inhibitors” (J Med Chem, 2008)

How the values were obtained:
[1] = Half life in dog at 1 mg/kg, iv; assay type: ADME, organism-based, Canis lupus familiaris; design: dose 1 mg/kg, route intravenous; settings: in vivo
Outline: (§1)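 In vivo PK: iv dosing in DMSO/PEG400/H₂O mixtures, oral dosing as methylcellulose suspension. Half-life was taken after iv dosing; AUC and Cmax after po dosing.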

Cytochrome P450 2C9 = Cytochrome P450 2C9 (Homo sapiens, UniProt P11712); assay: Inhibition of CYP2C9; assay type: ADME
[2] = Inhibition of HIV-RNase-H; design: species or system Human immunodeficiency virus
[3] = AUC in rhesus monkey at 10 mg/kg, po; assay type: ADME, organism-based, Macaca mulatta; design: dose 10 mg/kg, route oral; settings: plasma
[4] = Plasma clearance in rat at 3 mg/kg, iv or 10 mg/kg, po; assay type: ADME, organism-based
Cytochrome P450 2C19 = Cytochrome P450 2C19 (Homo sapiens, UniProt P33261); assay: Inhibition of CYP2C19; assay type: ADME
[5] = Cmax in dog at 2 mg/kg, po; assay type: ADME, organism-based, Canis lupus familiaris; design: dose 2 mg/kg, route oral; settings: in vivo; outline: as §1
[6] = Oral bioavailability in rhesus monkey at 10 mg/kg; assay type: ADME, organism-based, Macaca mulatta; settings: in vivo
[7] = system: Human immunodeficiency virus 1; assay: Antiviral activity against HIV1 in human MT4 cell assessed as inhibition of virus spread in presence of 10% fetal bovine serum; assay type: functional; settings: Human immunodeficiency virus 1, MT4; read-out: CIC95
Outline: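 Spread of HIV-1 infection in MT-4 human T-lymphoid cell culture with 10% fetal bovine serum; CIC95 is the concentration inhibiting spread by ≥95%; mean of at least three independent experiments.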

Liver microsomes [8] = assay: Metabolic stability in rat liver microsomes in presence of NADPH and UDPGA; assay type: ADME, Microsome
Outline: (§2)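 Multiple time points over 1 h: compound 1 µM with liver microsomes 1 mg/mL, in the presence of both UDPGA and NADPH; degradation followed by LC/MS/MS.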

[9] = Cmax in rhesus monkey at 10 mg/kg, po; assay type: ADME, organism-based, Macaca mulatta; design: dose 10 mg/kg, route oral; settings: in vivo
[10] = Oral bioavailability in rat at 10 mg/kg; assay type: ADME, organism-based; settings: in vivo; outline: as §1
Liver = assay: Metabolic stability in dog liver microsomes in presence of NADPH and UDPGA; assay type: ADME, Canis lupus familiaris, Microsome; outline: as §2
[11] = Inhibition of human DNA polymerase gamma
[12] = AUC in rat at 10 mg/kg, po; settings: plasma
Cytochrome P450 3A4 = Cytochrome P450 3A4 (Homo sapiens, UniProt P08684); assay: Inhibition of CYP3A4; assay type: ADME
[13] = Inhibition of recombinant HIV1 integrase strand transfer activity
Liver microsomes [14] = assay: Metabolic stability in human liver microsomes in presence of NADPH and UDPGA; assay type: ADME, Microsome; outline: as §2
Homo sapiens = species: Homo sapiens; assay: Protein binding in human plasma; settings: read-out: PPB (converted)
[15] = Cmax in dog at 4 mg/kg, po; assay type: ADME, organism-based, Canis lupus familiaris; design: dose 4 mg/kg, route oral; settings: in vivo; outline: as §1
[16] = Protein binding in dog plasma; assay type: ADME, cell-free, Canis lupus familiaris; settings: read-out: PPB (converted)
Outline: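 Plasma protein binding measured by ultrafiltration after incubation at 37 °C for 1 h.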

[17] = Plasma clearance in rhesus monkey at 2 mg/kg, iv or 10 mg/kg, po; assay type: ADME, organism-based, Macaca mulatta
Outline: (§3)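 Rhesus dosed 2 mg/kg iv in DMSO; oral arm 10 mg/kg as 0.5% methylcellulose suspension; plasma clearance and iv half-life.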

[18] = Half life in rhesus monkey at 2 mg/kg, iv; assay type: ADME, organism-based, Macaca mulatta; design: dose 2 mg/kg, route intravenous; settings: in vivo; outline: as §3
[19] = Volume of distribution at steady state in dog at 1 mg/kg, iv or 2 mg/kg, po; settings: in vivo, read-out: Vdss
[20] = biological target: T1, DNA polymerase alpha catalytic subunit (Homo sapiens, UniProt P09884); assay: Inhibition of human DNA polymerase alpha
T1 sequence (P09884 whole entry): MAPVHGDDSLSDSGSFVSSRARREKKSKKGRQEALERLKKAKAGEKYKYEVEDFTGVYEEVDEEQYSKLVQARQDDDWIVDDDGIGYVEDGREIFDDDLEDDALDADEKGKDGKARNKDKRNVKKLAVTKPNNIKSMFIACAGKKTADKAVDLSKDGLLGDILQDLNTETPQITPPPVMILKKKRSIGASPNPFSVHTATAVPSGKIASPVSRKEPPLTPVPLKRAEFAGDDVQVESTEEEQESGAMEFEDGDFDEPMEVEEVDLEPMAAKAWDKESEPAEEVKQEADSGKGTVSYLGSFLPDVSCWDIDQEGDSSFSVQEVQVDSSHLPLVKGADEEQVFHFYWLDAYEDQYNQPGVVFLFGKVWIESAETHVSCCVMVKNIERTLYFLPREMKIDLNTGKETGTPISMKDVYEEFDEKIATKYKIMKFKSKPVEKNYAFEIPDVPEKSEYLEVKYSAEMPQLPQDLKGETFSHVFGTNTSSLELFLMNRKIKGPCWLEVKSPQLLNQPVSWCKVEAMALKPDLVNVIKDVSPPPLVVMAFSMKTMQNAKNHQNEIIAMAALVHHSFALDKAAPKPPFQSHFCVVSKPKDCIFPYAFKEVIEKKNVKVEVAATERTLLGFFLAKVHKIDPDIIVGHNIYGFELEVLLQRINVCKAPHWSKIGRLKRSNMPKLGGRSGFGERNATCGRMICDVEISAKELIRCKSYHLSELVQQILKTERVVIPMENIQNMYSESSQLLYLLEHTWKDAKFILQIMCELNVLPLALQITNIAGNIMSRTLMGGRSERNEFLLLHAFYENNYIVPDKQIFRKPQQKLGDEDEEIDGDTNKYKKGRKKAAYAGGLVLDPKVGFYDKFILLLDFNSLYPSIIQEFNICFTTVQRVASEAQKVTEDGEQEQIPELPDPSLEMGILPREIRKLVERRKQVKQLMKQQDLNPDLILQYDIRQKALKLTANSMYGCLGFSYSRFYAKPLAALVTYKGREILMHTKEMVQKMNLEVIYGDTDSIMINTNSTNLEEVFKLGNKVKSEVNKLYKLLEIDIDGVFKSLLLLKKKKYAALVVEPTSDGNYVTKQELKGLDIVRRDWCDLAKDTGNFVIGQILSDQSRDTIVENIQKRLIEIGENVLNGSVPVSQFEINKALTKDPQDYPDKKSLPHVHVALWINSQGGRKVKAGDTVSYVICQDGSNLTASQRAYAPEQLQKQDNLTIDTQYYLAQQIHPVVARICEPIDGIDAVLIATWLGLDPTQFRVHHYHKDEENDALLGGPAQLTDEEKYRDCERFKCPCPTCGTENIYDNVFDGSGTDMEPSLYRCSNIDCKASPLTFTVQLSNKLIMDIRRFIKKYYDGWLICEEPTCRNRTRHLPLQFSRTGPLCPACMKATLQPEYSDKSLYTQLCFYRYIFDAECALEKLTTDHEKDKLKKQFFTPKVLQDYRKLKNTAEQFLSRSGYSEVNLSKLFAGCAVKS

[21] = Volume of distribution at steady state in rhesus monkey at 2 mg/kg, iv or 10 mg/kg, po; settings: in vivo, read-out: Vdss
Canis familiaris [22] = assay: Oral bioavailability in dog at 2 mg/kg; assay type: ADME, organism-based, Canis lupus familiaris; settings: in vivo; outline: as §1
[23] = biological target: Voltage-gated inwardly rectifying potassium channel KCNH2 (Homo sapiens, UniProt Q12809); assay: Inhibition of human ERG
[24] = Half life in rat at 3 mg/kg, iv; assay type: ADME, organism-based; design: dose 3 mg/kg, route intravenous; settings: in vivo; outline: as §1
[25] = Protein binding in rat plasma; assay type: ADME, cell-free; settings: read-out: PPB (converted)
Outline: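 Plasma protein binding was measured by ultrafiltration after a 1 h incubation of compound in plasma at 37 °C.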

Cytochrome P450 2D6 = Cytochrome P450 2D6 (Homo sapiens, UniProt P10635); assay: Inhibition of CYP2D6; assay type: ADME
Canis familiaris [26] = assay: AUC in dog at 2 mg/kg, po; assay type: ADME, organism-based, Canis lupus familiaris, Plasma; design: dose 2 mg/kg, route oral; settings: in vivo; outline: as §1
DNA polymerase beta = DNA polymerase beta (Homo sapiens, UniProt P06746); assay: Inhibition of human DNA polymerase beta
[27] = system: Human immunodeficiency virus 1; assay: Antiviral activity against HIV1 in human MT4 cell assessed as inhibition of virus spread in presence of 50% normal human serum; assay type: functional; settings: Human immunodeficiency virus 1, MT4; read-out: CIC95
Outline: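 Spread of HIV-1 infection in MT-4 human T-lymphoid cell culture with 50% normal human serum; CIC95 is the concentration inhibiting spread by ≥95%; mean of at least three independent experiments.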

[28] = Volume of distribution at steady state in rat at 3 mg/kg, iv or 10 mg/kg, po; assay type: ADME, organism-based; settings: in vivo, read-out: Vdss
Outline: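 Rats received 3 mg/kg intravenously in DMSO/PEG400/H₂O (20%-60%-20%) and 10 mg/kg orally as a 1% methylcellulose suspension. Volume of distribution was derived from the plasma profiles.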

Chain of Cytochrome P450 2C9 (P11712 whole entry): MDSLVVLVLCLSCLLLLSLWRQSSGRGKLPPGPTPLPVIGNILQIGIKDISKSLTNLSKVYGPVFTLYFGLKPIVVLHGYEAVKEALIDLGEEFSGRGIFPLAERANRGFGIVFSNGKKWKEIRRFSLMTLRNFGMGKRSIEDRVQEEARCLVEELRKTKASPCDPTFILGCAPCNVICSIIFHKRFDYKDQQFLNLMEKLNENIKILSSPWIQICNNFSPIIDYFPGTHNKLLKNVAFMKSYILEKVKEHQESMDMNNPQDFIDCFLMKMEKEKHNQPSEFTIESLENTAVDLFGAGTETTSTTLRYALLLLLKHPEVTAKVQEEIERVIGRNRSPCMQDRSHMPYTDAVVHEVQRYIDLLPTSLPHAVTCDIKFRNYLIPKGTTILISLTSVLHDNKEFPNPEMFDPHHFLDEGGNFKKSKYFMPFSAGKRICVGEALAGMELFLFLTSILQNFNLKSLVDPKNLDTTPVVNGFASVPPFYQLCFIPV
Chain of Cytochrome P450 2C19 (P33261 whole entry): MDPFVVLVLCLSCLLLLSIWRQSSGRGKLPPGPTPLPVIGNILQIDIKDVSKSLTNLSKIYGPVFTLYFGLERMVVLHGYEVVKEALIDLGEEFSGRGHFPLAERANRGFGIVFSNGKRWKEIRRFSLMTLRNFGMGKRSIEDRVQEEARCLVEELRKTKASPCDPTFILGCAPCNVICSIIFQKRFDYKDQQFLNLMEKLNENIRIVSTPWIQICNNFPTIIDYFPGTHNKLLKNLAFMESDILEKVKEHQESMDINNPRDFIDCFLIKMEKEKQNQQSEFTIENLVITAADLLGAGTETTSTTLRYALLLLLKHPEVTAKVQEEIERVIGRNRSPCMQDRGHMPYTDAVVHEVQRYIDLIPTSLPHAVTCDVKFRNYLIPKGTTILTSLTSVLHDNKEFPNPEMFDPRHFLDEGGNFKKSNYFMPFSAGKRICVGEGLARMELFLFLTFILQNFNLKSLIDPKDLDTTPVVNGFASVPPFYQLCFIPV
Chain of Cytochrome P450 3A4 (P08684 whole entry): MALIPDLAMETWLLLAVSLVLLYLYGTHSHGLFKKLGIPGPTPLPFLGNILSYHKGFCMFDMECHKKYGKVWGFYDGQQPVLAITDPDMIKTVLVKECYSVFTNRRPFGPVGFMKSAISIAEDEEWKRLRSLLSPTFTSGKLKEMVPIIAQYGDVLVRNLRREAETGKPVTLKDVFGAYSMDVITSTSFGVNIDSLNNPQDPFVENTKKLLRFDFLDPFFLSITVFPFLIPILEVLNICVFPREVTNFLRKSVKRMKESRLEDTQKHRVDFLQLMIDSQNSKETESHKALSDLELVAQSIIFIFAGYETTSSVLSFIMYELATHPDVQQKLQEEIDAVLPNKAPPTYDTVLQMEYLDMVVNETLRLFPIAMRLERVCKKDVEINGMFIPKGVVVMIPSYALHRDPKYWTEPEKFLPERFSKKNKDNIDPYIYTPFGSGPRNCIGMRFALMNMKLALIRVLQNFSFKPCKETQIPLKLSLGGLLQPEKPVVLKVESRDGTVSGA
Chain of Voltage-gated inwardly rectifying potassium channel KCNH2 (Q12809 whole entry): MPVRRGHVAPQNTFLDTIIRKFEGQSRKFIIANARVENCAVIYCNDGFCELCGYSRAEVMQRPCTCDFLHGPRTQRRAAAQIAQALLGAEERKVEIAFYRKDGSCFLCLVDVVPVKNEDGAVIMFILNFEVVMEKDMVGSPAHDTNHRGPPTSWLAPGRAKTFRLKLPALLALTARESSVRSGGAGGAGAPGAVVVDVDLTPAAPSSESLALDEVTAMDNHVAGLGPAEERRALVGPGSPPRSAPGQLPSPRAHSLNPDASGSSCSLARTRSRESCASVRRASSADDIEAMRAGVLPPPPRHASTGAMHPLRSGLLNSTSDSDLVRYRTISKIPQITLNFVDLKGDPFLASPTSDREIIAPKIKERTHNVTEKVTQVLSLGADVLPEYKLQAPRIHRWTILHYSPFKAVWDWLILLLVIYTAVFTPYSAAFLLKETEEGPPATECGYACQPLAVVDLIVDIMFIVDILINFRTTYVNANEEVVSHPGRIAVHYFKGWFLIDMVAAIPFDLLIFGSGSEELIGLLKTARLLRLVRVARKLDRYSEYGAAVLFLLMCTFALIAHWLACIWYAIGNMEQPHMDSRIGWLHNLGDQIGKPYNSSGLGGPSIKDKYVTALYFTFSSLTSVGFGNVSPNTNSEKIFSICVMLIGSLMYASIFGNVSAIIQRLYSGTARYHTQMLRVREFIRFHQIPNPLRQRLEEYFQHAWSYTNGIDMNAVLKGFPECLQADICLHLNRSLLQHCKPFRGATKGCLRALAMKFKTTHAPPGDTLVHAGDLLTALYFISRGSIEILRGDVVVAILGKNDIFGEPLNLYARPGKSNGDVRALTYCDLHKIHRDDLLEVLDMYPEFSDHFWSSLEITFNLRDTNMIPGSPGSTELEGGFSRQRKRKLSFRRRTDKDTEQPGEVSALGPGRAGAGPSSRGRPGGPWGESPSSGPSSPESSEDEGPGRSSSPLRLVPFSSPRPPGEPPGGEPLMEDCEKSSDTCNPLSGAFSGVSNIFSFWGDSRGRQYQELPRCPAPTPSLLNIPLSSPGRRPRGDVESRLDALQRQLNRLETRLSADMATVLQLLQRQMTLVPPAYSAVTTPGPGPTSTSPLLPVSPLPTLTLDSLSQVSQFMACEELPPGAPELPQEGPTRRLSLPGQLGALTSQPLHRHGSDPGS
Chain of Cytochrome P450 2D6 (P10635 whole entry): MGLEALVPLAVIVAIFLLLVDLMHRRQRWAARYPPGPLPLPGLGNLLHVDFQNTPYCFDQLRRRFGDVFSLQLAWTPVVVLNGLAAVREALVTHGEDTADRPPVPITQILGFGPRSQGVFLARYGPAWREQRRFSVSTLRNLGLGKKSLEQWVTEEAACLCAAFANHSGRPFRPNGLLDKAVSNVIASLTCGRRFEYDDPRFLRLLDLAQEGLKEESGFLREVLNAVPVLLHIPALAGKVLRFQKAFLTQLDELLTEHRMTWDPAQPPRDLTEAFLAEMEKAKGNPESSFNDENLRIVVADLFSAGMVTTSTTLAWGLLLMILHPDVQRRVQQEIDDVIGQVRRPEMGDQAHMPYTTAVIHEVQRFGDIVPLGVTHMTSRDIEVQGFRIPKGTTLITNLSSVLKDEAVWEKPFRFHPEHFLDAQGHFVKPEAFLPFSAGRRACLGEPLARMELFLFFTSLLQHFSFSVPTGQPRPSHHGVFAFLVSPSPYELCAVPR

Compound: CN(C)C(=O)C(=O)N(C)[C@H]1CCCCn2c1nc(C(=O)NCc1ccc(F)cc1)c(O)c2=O
- half-life [1]: 2.1 h
- IC50 (Cytochrome P450 2C9): 75 µM
- IC50 [2]: > 50 µM
- AUC [3]: 14 µM·h
- clearance [4]: 7 mL/min/kg
- IC50 (Cytochrome P450 2C19): > 100 µM
- Cmax [5]: 25 µM
- bioavailability [6]: 31%
- IC95 [7]: 0.01 µM
- Stability (Liver microsomes [8]): 11 µL/min/mg
- Cmax [9]: 10 µM
- bioavailability [10]: 64%
- Stability (Liver): 4 µL/min/mg
- IC50 [11]: > 10 µM
- AUC [12]: 37 µM·h
- IC50 (Cytochrome P450 3A4): > 100 µM
- IC50 [13]: 0.012 µM
- Stability (Liver microsomes [14]): 3 µL/min/mg
- fraction unbound (Homo sapiens): 0.19
- Cmax [15]: 27 µM
- fraction unbound [16]: 0.24
- clearance [17]: 8 mL/min/kg
- half-life [18]: 2.6 h
- Vd [19]: 0.9 L/kg
- IC50 [20]: > 10 µM
- Vd [21]: 0.7 L/kg
- F (Canis familiaris [22]): 61%
- IC50 [23]: > 10 µM
- half-life [24]: 7.4 h
- fraction unbound [25]: 0.06
- IC50 (Cytochrome P450 2D6): > 100 µM
- AUC (Canis familiaris [26]): 31 µM·h
- IC50 (DNA polymerase beta): > 10 µM
- IC95 [27]: 0.013 µM
- Vd [28]: 0.7 L/kg
